Laboratory results published in ChEMBL document CHEMBL3046895, “Molecular mechanism of enantioselective inhibition of acetolactate synthase by imazethapyr enantiomers” (J Agric Food Chem, 2010).
The source made the active and inactive calls. The calls are words filed in the database; no cut-off is given here.

target: T1, Acetolactate synthase (Zea mays) (UniProt Q41768+Q41769); assay: Inhibition of in vitro ALS activity in first leaf of the plant grew out Zea mays (maize) seedlings measured at 520 OD/ mg of protein/hr at 800 ug/L at 37 degC; assay type: protein assay
Method in brief: (§1)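 Maize seedlings were treated in vivo, once the first leaf emerged, with herbicide in distilled water at 0, 100, 200, 400 and 800 μg L-1. Uppermost-expanded leaves were harvested 24 h later. ALS was extracted, precipitated with 50% (NH4)2SO4 at 4 °C, and assayed with 30 mM pyruvate, TPP and FAD at pH 7 for 1 h at 37 °C. Acetoin was read at A520 and normalised to Coomassie protein.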

T1 sequence (Q41768 whole entry, looked up): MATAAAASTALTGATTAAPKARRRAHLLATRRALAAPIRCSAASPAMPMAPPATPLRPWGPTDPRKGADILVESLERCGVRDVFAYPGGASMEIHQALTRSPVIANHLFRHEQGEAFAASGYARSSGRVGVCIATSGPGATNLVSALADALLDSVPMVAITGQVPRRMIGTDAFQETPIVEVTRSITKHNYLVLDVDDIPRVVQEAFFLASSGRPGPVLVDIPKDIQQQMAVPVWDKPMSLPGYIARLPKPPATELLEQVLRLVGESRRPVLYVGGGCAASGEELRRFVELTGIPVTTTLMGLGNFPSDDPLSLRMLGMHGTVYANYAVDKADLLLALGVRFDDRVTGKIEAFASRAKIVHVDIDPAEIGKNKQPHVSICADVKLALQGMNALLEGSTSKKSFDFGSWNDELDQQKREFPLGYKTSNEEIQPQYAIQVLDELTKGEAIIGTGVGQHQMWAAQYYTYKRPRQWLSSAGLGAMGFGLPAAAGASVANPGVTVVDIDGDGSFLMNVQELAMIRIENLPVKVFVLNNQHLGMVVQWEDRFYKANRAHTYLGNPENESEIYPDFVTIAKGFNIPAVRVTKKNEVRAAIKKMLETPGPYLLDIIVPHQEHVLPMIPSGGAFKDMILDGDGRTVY
T1 sequence (Q41769 whole entry, looked up): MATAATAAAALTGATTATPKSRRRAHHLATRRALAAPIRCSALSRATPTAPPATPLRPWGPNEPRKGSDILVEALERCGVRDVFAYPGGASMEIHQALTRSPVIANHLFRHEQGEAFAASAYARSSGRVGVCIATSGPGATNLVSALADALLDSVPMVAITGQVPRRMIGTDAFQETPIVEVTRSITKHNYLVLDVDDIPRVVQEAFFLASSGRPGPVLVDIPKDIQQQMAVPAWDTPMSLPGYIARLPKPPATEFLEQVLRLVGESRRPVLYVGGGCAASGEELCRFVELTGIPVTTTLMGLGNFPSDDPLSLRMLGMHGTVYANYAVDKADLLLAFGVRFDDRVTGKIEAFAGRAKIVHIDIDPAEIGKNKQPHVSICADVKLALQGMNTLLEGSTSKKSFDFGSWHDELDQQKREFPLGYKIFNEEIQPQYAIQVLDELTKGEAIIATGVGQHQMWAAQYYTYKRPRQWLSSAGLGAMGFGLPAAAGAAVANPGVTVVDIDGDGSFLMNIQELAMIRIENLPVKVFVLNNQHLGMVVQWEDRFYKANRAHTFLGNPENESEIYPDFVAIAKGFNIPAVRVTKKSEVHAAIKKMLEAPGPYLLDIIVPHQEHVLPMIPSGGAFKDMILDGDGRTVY

Compound | OD
CCc1cnc(C2=N[C@@](C)(C(C)C)C(=O)N2)c(C(=O)O)c1 | 2.06 h⁻¹
CCc1cnc(C2=N[C@](C)(C(C)C)C(=O)N2)c(C(=O)O)c1 | 0.97 h⁻¹
CCc1cnc(C2=NC(C)(C(C)C)C(=O)N2)c(C(=O)O)c1 (racemic) | 1.9 h⁻¹

target: T1, Acetolactate synthase (Zea mays); assay: Inhibition of in vitro ALS activity in first leaf of the plant grew out Zea mays (maize) seedlings measured at 520 OD/ mg of protein/hr at 400 ug/L at 37 degC; assay type: protein assay; method in brief: as §1

Compound | OD
CCc1cnc(C2=N[C@@](C)(C(C)C)C(=O)N2)c(C(=O)O)c1 | 3.18 h⁻¹
CCc1cnc(C2=N[C@](C)(C(C)C)C(=O)N2)c(C(=O)O)c1 | 1.56 h⁻¹
CCc1cnc(C2=NC(C)(C(C)C)C(=O)N2)c(C(=O)O)c1 (racemic) | 2.26 h⁻¹

target: T1, Acetolactate synthase (Zea mays); assay: Inhibition of in vitro ALS activity in first leaf of the plant grew out Zea mays (maize) seedlings measured at 520 OD/ mg of protein/hr at 200 ug/L at 37 degC; assay type: protein assay; method in brief: as §1

Compound | OD
CCc1cnc(C2=N[C@@](C)(C(C)C)C(=O)N2)c(C(=O)O)c1 | 6.34 h⁻¹
CCc1cnc(C2=N[C@](C)(C(C)C)C(=O)N2)c(C(=O)O)c1 | 3.39 h⁻¹
CCc1cnc(C2=NC(C)(C(C)C)C(=O)N2)c(C(=O)O)c1 (racemic) | 4.41 h⁻¹

target: T1, Acetolactate synthase (Zea mays); assay: Inhibition of in vitro ALS activity of Zea mays (maize) at 25 mg/L at 37 degC; assay type: protein assay
Method in brief: (§2)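 ALS came from uppermost-expanded leaves of 5-day maize seedlings, using a 50% (NH4)2SO4 pellet. Inhibitor was dried from acetone in the tubes at 0, 0.04, 0.2, 1, 5 and 25 mg L-1. The assay used 30 mM pyruvate, 1 mM MgCl2, 1 mM TPP, 20 μM FAD and 50 mM K-phosphate at pH 7, run for 1 h at 37 °C. It was stopped with H2SO4, decarboxylated for 15 min at 60 °C, developed with creatine/α-naphthol, and read at A520.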

Compound | inhibition
CCc1cnc(C2=N[C@@](C)(C(C)C)C(=O)N2)c(C(=O)O)c1 | Active
CCc1cnc(C2=N[C@](C)(C(C)C)C(=O)N2)c(C(=O)O)c1 | Active
CCc1cnc(C2=NC(C)(C(C)C)C(=O)N2)c(C(=O)O)c1 (racemic) | Active

target: T1, Acetolactate synthase (Zea mays); assay: Inhibition of in vitro ALS activity in first leaf of the plant grew out Zea mays (maize) seedlings measured at 520 OD/ mg of protein/hr at 100 ug/L at 37 degC; assay type: protein assay; method in brief: as §1

Compound | OD
CCc1cnc(C2=N[C@@](C)(C(C)C)C(=O)N2)c(C(=O)O)c1 | 7.96 h⁻¹
CCc1cnc(C2=N[C@](C)(C(C)C)C(=O)N2)c(C(=O)O)c1 | 7.14 h⁻¹
CCc1cnc(C2=NC(C)(C(C)C)C(=O)N2)c(C(=O)O)c1 (racemic) | 7.6 h⁻¹

target: T1, Acetolactate synthase (Zea mays); assay: Inhibition of in vitro ALS activity of Zea mays (maize) at 200 ug/L at 37 degC; assay type: protein assay; method in brief: as §2

Compound | inhibition
CCc1cnc(C2=N[C@@](C)(C(C)C)C(=O)N2)c(C(=O)O)c1 | 3.8%
CCc1cnc(C2=N[C@](C)(C(C)C)C(=O)N2)c(C(=O)O)c1 | 28.9%
CCc1cnc(C2=NC(C)(C(C)C)C(=O)N2)c(C(=O)O)c1 (racemic) | 19.8%
